Screening results (PubChem BioAssay)
An excerpt weighted towards active compounds, which were near 0.7% of everything screened.
CaV13 ICDI inh: Primary screen for inhibitors of IQ motif and Ca2+-dependent inactivation inhibitor domain binding in CACNA1D, Förster resonance energy transfer in living cells, … | HEK cells, CFP/YFP FRET ICDI-IQ, plate reader, 10 min; percent FRET-ratio fall versus neutral wells | inhibition, % at 12.3 µM | 0.098% of 340,000 active | AID 743397;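 active means mean replicate inhibition of at least 30% and at least 1% of replicates passing that level; inconclusive means only one of the two criteria is met; inactive means neither criterion is met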;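 further: 0% = median of the neutral control wells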
Glyco luc inh: increase of ERlucT glycosylation luciferase signal, primary screen, N-linked glycosylation inhibitor project, D54 ERlucT cells, luminescence, set 2; D54 ERlucT glycosylation luciferase reporter, 24 h; percent of 100 nM tunicamycin response; reporter increase, % at 12.5 µM; 0.23% of 360,000 active;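 active means mean luciferase reporter signal, scaled so untreated is 0 and the glycosylation-blocking control 100, at or above a set limit in every replicate; inconclusive means mean reaches the limit but not every replicate does; inactive means mean below the limit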;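 further: luciferase carries N-glycosylation sites so blocking glycosylation raises the light; 0% = median of neutral control wells and 100% = median of 100 nM tunicamycin wells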
RAD54 inh: inhibitors of human RAD54 branch migration, primary screen, biochemical, fluorescence, single point | RAD54 Holliday junction branch migration, FAM/BHQ fluorescence | AID 602329, 2012 | inhibition, % at 10.4 µM | DNA repair and recombination protein RAD54-like (Homo sapiens), Q92698 | 0.14% of 360,000 active;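 active means mean normalized replicate activity at least 40 and at least half of replicates scoring 40 or more; inconclusive means only one of the two criteria met; inactive means mean below 40 and under half of replicates reaching 40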;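 further: 0% = median of neutral control wells and 100% = median of positive control wells; inhibitors cause a drop in the FAM fluorescence signal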
RAD52 inh: RAD52 DNA annealing inhibitors, primary screen, biochemical, FRET, single point, set 2; DNA repair protein RAD52 homolog (Homo sapiens), P43351; recombinant RAD52 DNA annealing, FRET fluorescence; inhibition, % at 18.7 µM; 0.46% of 360,000 active;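 active means every replicate showing at least 50% inhibition; inconclusive means mean inhibition at least 50% but not in every replicate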
Target sequence (P43351 whole entry, looked up): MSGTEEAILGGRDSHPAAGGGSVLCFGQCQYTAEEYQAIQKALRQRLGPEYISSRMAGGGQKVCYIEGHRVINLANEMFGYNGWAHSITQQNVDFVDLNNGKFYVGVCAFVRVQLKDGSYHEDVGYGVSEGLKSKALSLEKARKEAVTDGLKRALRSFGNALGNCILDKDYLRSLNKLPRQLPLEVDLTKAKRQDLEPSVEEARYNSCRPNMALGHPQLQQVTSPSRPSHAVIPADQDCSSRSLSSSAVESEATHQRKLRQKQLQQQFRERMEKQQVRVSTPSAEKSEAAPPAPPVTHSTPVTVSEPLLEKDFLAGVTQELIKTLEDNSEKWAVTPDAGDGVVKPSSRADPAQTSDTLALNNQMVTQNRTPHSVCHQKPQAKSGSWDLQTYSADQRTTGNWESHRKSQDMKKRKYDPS
FN deposition inh: inhibitors of fibronectin matrix deposition, primary screen, AH1F cells, Alexa488-fibronectin fluorescence, plate reader | AH1F fibroblasts, overnight | inhibition, % at 12.6 µM | AID 743247, 2014 | 0.086% of 350,000 active;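 active means mean inhibition across replicates of 30% or more, regardless of how many single replicates reach that level; inconclusive means mean under 30% yet at least half of replicates reach 30%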;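 further: positive control wells lacked labelled fibronectin entirely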
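test system = AH1F fibroblasts assembling fluorescent fibronectin matrix | quantity = 10000 AH1F cells per well | buffer or medium = DMEM plus 2% serum, read in PBS | doses = single dose, pinned | incubation = 1 h cell attachment, overnight exposure to compound and label | detection = fluorescence at 485 nm excitation, 525 nm emission | read-out basis = inhibition from reduced deposited-fibronectin fluorescence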
DNA binder FP: DNA-binding compounds via dye displacement, dose response, artefact control for RAD52 inhibitor project, biochemical, fluorescence polarization, cherry-pick; 8% of 1,000 active; shares compounds with RAD52 inh; AC50, µM; AID 652128, 2013; Salmon sperm DNA/acridine orange FP displacement;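 active means fitted half-maximal concentration for signal loss at or below twice the highest dose tested, in every separate run, actives reach about 64 µM in these data; inconclusive means runs disagree, or flat partial signal loss, or poor fit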
* marks the source's active call; other numbers are inactive results; i = inactive; ? = inconclusive; / = not tested or not shown.

SMILES	CaV13 ICDI inh	Glyco luc inh	RAD54 inh	RAD52 inh	FN deposition inh	DNA binder FP
CC(C)N1CCc2c(sc(NC(=O)c3nc4ccccc4s3)c2C(N)=O)C1	-63	-7	/	68*	-9	i
CC(=O)N(C)C[C@@H]1Oc2ccc(NS(C)(=O)=O)cc2C(=O)N(C)C[C@@H]1C	/	/	/	/	-15	/
Cc1cccc(Nc2c3c(nc4ccccc24)CCC3)c1	-4	-1	11	-4	13	/
CN(C)CCN(C(=O)c1ccc2ccccc2c1)c1nc2cc3c(cc2s1)OCO3	-5	-4	33	67*	0	i
COc1ccc(CNC(=O)CCc2nnc3ccc(NCCCN4CCCC4=O)nn23)cc1	-3	1	6	-6	-9	/
Nc1ccc(N2CCN(CCCCN3C(=O)C4CCCN4C3=O)CC2)cc1 (stereo not drawn)	-5	5	/	101*	5	i
O=C1c2ccccc2C(=O)c2c(NCc3cccnc3)cccc21	-4	1	-34	/	-3	/
CN(C)CCCNC(=O)C[C@H]1C[C@H](C(=O)N2CCCCC2)[C@@]2(C)c3[nH]c4cc(-c5ccco5)ccc4c3CCN2C1=O	-7	0	12	30	8	/
CN(C)CCCN(C(=O)c1ccc2c(c1)CCCC2)c1nc2c(F)cccc2s1	-2	6	9	75*	6	i
Nc1c(C(=O)NCc2ccc(F)cc2)c2nc3ccccc3nc2n1CCCN1CCOCC1	-2	1	7	/	8	/
CCN1CCCC(OC(=O)c2cc(-c3ccc(C)cc3)nc3ccccc23)C1 (stereo not drawn)	11	-7	/	57*	-6	i
COc1ccc(S(=O)(=O)Nc2ccc3c(c2)CC(=O)N([C@H](C)CO)C[C@@H](C)[C@H](CN(C)C(=O)Nc2cccc4ccccc24)O3)cc1	/	/	-13	-4	-8	/
CCOC(=O)c1c(CNc2ccncc2)n(C)c2cc(Br)c(O)cc12	3	4	/	64*	-19	i
N=C(N)c1ccc(N=Nc2c(O)ccc3c2[nH]c2ccccc23)cc1	-9	-12	/	102*	3	i
CCOC(=O)Cn1c(COc2ccccc2OC)[n+](C)c2ccccc21	-4	4	-2	5	1	/
CN1CCCC1CCNc1ccc2oc3ccccc3c(=O)c2c1 (stereo not drawn)	-15	/	/	28	-17	/
CCCCCCCCCCCCCCCC(O)C[N+](C)(C)CCO (stereo not drawn)	-5	-10	/	80*	4	35µM*
CCOc1ccc(NCc2cccn2-c2nnc(N3CCC(C(=O)NCCCN4CCCCC4C)CC3)s2)cc1 (stereo not drawn)	-3	-1	13	80*	17	i
CO[C@@H]1CN(C)C(=O)c2cc(NC(C)=O)ccc2OC[C@H](C)N(C(=O)c2cnccn2)C[C@@H]1C	/	/	-5	3	5	/
C[C@H]1CCCCO[C@@H](CN(C)S(=O)(=O)c2cccs2)[C@@H](C)CN([C@@H](C)CO)C(=O)c2cc(NS(=O)(=O)c3ccccc3)ccc2O1	/	/	-1	-46	-7	/
CCSc1ccc2c(c1)N(CCCN1CCN(C)CC1)c1ccccc1S2	-5	-2	26	63*	-7	i
COc1ccc2c(c1)CC1c3c(cc4c(c3-2)OCO4)CC[N+]1(C)[O-] (stereo not drawn)	-5	15	61*	82*	3	?
C[C@H](CO)N1C[C@H](C)[C@@H](CN(C)Cc2ccc3c(c2)OCO3)Oc2c(NS(=O)(=O)c3ccc(Cl)cc3)cccc2C1=O	/	/	/	12	/	/
O=C1Nc2cc(C(=O)NCCCN3CCCC3)ccc2S/C1=C/c1cccc(Cl)c1	-4	-8	35	79*	10	i
O=C(COc1ccccc1[N+](=O)[O-])Nc1ccc(NC(=O)c2cc3ccccc3o2)cc1	-5	-4	3	-21	-20	/
SMILES	CaV13 ICDI inh	Glyco luc inh	RAD54 inh	RAD52 inh	FN deposition inh	DNA binder FP
OC(COc1ccccc1)CN1CCN(CC(O)COc2ccccc2)CC1 (stereo not drawn)	4	1	/	-13	10	/
Cc1ccc(S(=O)(=O)Nc2cccc3c2O[C@@H](CN(C)C(=O)Nc2ccc(F)cc2)[C@@H](C)CN([C@H](C)CO)C3=O)cc1	/	/	-13	13	9	/
COC(=O)C1=C(C)N(Cc2cccc(C(F)(F)F)c2)C(=NCc2cccc(C(F)(F)F)c2)NC1c1ccc(Cl)cc1 (stereo not drawn)	-3	/	/	67*	-3	i
CN1CCN(CCCNC(=O)C2CCN(c3nnc(-n4cccc4)s3)CC2)CC1	/	-1	3	/	/	/
CN1CCN(CCCNc2nc3ccccc3c3nc(-c4ccccc4)nn23)CC1	2	6	/	66*	-2	i
Oc1ccccc1/C=N/[n+]1ccccc1	-5	0	-7	58*	6	i
CN(C)c1ccc(NC(=O)C[n+]2ccccc2)cc1	-21	3	-20	45	2	i
CCc1cccc(NC(=O)c2cc(S(=O)(=O)N3CCCCC3)ccc2N2CCOCC2)c1	-5	-5	-3	-5	3	/
COc1ccccc1-c1ccc2n(c1=O)C[C@@H]1[C@@H](CO)[C@H](C(=O)N3CCCCC3)[C@H]2N1CC1CC1	/	/	-4	-8	/	/
CCCNC(=O)Nc1ccc2c(c1)C(=O)N(C)C[C@H](OC)[C@@H](C)CN(CCC)[C@H](C)CO2	/	/	-6	-8	-8	/
CCN1CCN(c2ccc(N=Cc3ccc(O)cc3O)cc2)CC1	4	-1	/	91*	-1	i
NC(=NCc1ccccc1)NN=Cc1ccnc2ccccc12	-9	2	/	64*	-23	i
O=C(c1ccccc1F)N1C[C@H]2O[C@H](CNS(=O)(=O)c3ccccc3)CC[C@H]21	/	/	/	-6	/	/
C[N+](C)(C)CC(=O)N/N=C/c1c2ccccc2cc2ccccc12	-17	5	92*	94*	0	55µM*
COc1cc2sc3ccc(-c4ccc(CN5CCOCC5)cc4)cc3c(=O)c2cc1OC	-5	-2	7	93*	-7	i
COc1cccc2c3cccc(OC)c3c3[nH]cnc3c12	-14	?	/	86*	-6	i
CC(CC(=O)c1ccc(F)cc1)N1CCN(c2ccccc2)CC1 (stereo not drawn)	-10	2	/	80*	7	i
CCOc1cc(/C=C/c2cccc[n+]2C)ccc1O	-1	-1	11	72*	-2	i
